The source made the active and inactive calls. No cut-off for these calls is given here. Starred links: 1 amine or outer side, 2 acyl side, 3 side chain; linkers in the order of their positions; H or OH if unused. Non-standard residues stand in square brackets, D forms with d. Residues, ends and D or L forms follow the SMILES beside them. *: point of attachment. NH(CH2CH2O)2CH2CH2NHBiotin = O=C(CCCC[C@@H]1SC[C@@H]2NC(=O)N[C@@H]21)NCCOCCOCCN*; Octanoyl(2R-Me,7,8-dehydro) = C=CCCCC[C@@H](C)C(=O)*; Oct7ynoyl(2R-Me) = C#CCCCC[C@@H](C)C(=O)*; X2 = CN(C)c1ccc2c(CC(=O)*)cc(=O)oc2c1; NMeAEEA = CN(CCOCCOCC(=O)[*:2])[*:1]; Ethylenediamine = C(CN[*:2])N[*:1]; NMeF = CN[C@@H](Cc1ccccc1)C(=O)O; X4 = CC(=O)CCCC[C@@H](C)C(=O)*; Oct(7)enoyl = C=CCCCCCC(=O)*; Oct(7)ynoyl = C#CCCCCCC(=O)*; NMeV = CN[C@H](C(=O)O)C(C)C; Hept6ynoyl = C#CCCCCC(=O)*; X5 = COC(=O)CCCCCCCCN(C)*; NMeA = CN[C@@H](C)C(=O)O; X6 = COC(=O)COCCOCCN(C)*; X3 = C=CCCCCC(=O)*
Key:
[1] = tested on: Trypanosoma brucei brucei; test: Antiparasitic activity against Trypanosoma brucei brucei 427-221 assessed as growth inhibition after 48 hrs by cellTiter-Glo assay; format: functional, organism-based; details: 427-221, 48 h
How it was run: (§1)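 T. b. brucei 427-221 was grown at 37 °C and 5% CO2 in HMI-9 with 10% FBS, 10% Serum Plus and penicillin/streptomycin, then seeded at 2×10^4/mL. Compounds were serially diluted in DMSO (1% final) and exposed for 48 h. Viability was read by CellTiter-Glo ATP luminescence. Percent inhibition was normalized to thimerosal (2 µM final) and DMSO controls, and IC50 was derived by curve fitting.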

[2] = Cytotoxicity against african green monkey Vero cells; format: cell-based; details: chlorocebus sabaeus, read-out: LD50 (the source's name)
[3] = tested on: Trypanosoma brucei; test: Antiparasitic activity against Trypanosoma brucei assessed as growth inhibition; format: functional, organism-based; how it was run: as §1
[4] = Selectivity index, ratio of LD50 for african green monkey Vero cells to IC50 for Trypanosoma brucei brucei 427-221; format: toxicity, cell-based; details: read-out: Ratio LD50/IC50
[5] = species on record: Danio rerio; test: Drug uptake in 120 hrs post fertilized zebrafish embryo lateral line at 250 to 500 uM after 3 hrs by confocal microscopic analysis; format: ADME, organism-based; details: in vivo
[6] = Drug uptake in neomycin-untreated zebrafish embryo neuromast at 250 uM after 3 hrs by confocal microscopic analysis; format: ADME, tissue-based, Danio rerio; details: in vivo
How it was run: (§2)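 Zebrafish embryos were pretreated 1 h with neomycin 500 µM or with medium only. Both groups were then exposed to fluorescent probe (250 µM), fluorophore control (250 µM) or no compound for 3 h, and localization was imaged by confocal microscopy.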

[7] = species on record: Danio rerio; test: Drug uptake in 48 hrs post fertilized zebrafish embryo lateral line at 1 to 270 uM after 3 hrs by confocal microscopic analysis; format: ADME, organism-based; details: in vivo
How it was run: (§3)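 Zebrafish embryos at 48 and 120 h post fertilization were incubated with fluorescent probe or fluorophore control in methylene blue-free egg water at 270, 90, 30 and 0 µM, three embryos per treatment. Localization was imaged by confocal microscopy after 3 h.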

[8] = Drug uptake in neomycin-treated zebrafish embryo neuromast at 250 uM after 3 hrs by confocal microscopic analysis; format: ADME, tissue-based, Danio rerio; details: in vivo; how it was run: as §2
[9] = Drug uptake in 120 hrs post fertilized zebrafish embryo intestinal tract at 1 to 270 uM after 3 hrs by confocal microscopic analysis; format: ADME, Danio rerio; details: in vivo; how it was run: as §3
[10] = tested on: Leishmania donovani; test: Antiparasitic activity against Leishmania donovani assessed as growth inhibition; format: functional, organism-based
[11] = Toxicity in 48 hrs post fertilized zebrafish embryo assessed as survival after 24 hrs by inverted microscopic analysis; format: organism-based, Danio rerio; details: in vivo, read-out: MTD
[12] = tested on: Trypanosoma brucei brucei; test: Antiparasitic activity against Trypanosoma brucei brucei 427-221 assessed as growth inhibition up to 50 uM after 48 hrs by cellTiter-Glo assay; format: functional, organism-based; how it was run: as §1

Compound | IC50 [1] [µM] | CC50 [2] [µM] | selectivity ratio [4] | further results
C#CCCCCC(=O)N(C)[C@H](C(=O)N(C)[C@H](C(=O)N(C)[C@H](C(=O)N(C)[C@@H](C)C(=O)N(C)[C@@H](Cc1ccccc1)C(=O)O)C(C)C)C(C)C)C(C)C (Hept6ynoyl-[NMeV][NMeV][NMeV][NMeA][NMeF]-OH) | > 13.7 | 281 |  | 
Cc1ccc(C(=O)Nc2ccc(S(=O)(=O)O)c3cc(S(=O)(=O)O)cc(S(=O)(=O)O)c23)cc1NC(=O)c1cccc(NC(=O)Nc2cccc(C(=O)Nc3cc(C(=O)Nc4ccc(S(=O)(=O)O)c5cc(S(=O)(=O)O)cc(S(=O)(=O)O)c45)ccc3C)c2)c1 [SURAMIN] |  |  |  | IC50 [3]: 1.4 µM
C=CCCCCCC(=O)N(C)[C@H](C(=O)N(C)[C@H](C(=O)N(C)[C@H](C(=O)N(C)[C@@H](C)C(=O)N(C)[C@@H](Cc1ccccc1)C(=O)N(C)CCCCCCCCC(=O)OC)C(C)C)C(C)C)C(C)C ({Oct(7)enoyl}-[NMeV][NMeV][NMeV][NMeA][NMeF]-X5) | 0.7 |  |  | 
C=CCCCCC(=O)N(C)[C@H](C(=O)N(C)[C@H](C(=O)N(C)[C@H](C(=O)N(C)[C@@H](C)C(=O)N(C)[C@@H](Cc1ccccc1)C(=O)OC)C(C)C)C(C)C)C(C)C (X3-[NMeV][NMeV][NMeV][NMeA][NMeF]-OMe) | 0.6 | 24.7 | 41 | 
C#CCCCCCC(=O)N(C)[C@H](C(=O)N(C)[C@H](C(=O)N(C)[C@H](C(=O)N(C)[C@@H](C)C(=O)N(C)[C@@H](Cc1ccccc1)C(=O)O)C(C)C)C(C)C)C(C)C ({Oct(7)ynoyl}-[NMeV][NMeV][NMeV][NMeA][NMeF]-OH) | 10.3 | > 68.9 | > 6.7 | 
C#CCCCCCC(=O)N(C)[C@H](C(=O)N(C)[C@H](C(=O)N(C)[C@H](C(=O)N(C)[C@@H](C)C(=O)N(C)[C@@H](Cc1ccccc1)C(=O)N(C)C)C(C)C)C(C)C)C(C)C ({Oct(7)ynoyl}-[NMeV][NMeV][NMeV][NMeA][NMeF]-NMe2) | 0.6 | 159 | 270 | 
C=CCCCCC(=O)N(C)[C@H](C(=O)N(C)[C@H](C(=O)N(C)[C@H](C(=O)N(C)[C@@H](C)C(=O)N(C)[C@@H](Cc1ccccc1)C(=O)O)C(C)C)C(C)C)C(C)C (X3-[NMeV][NMeV][NMeV][NMeA][NMeF]-OH) | 2.6 | > 70 | > 27 | 
C=CCCCCCC(=O)N(C)[C@H](C(=O)N(C)[C@H](C(=O)N(C)[C@H](C(=O)N(C)[C@@H](C)C(=O)N(C)[C@@H](Cc1ccccc1)C(=O)N(C)CCOCCOCC(=O)NCCNC(=O)Cc1cc(=O)oc2cc(N(C)C)ccc12)C(C)C)C(C)C)C(C)C ({Oct(7)enoyl}-[NMeV][NMeV][NMeV][NMeA][NMeF][NMeAEEA]-{Ethylenediamine-X2}) |  |  |  | Drug uptake [5]: Active; Drug uptake [6]: Active; Drug uptake [7]: Active; Drug uptake [8]: Not Active; Drug uptake [9]: Active
C#CCCCCCC(=O)N(C)[C@H](C(=O)N(C)[C@H](C(=O)N(C)[C@H](C(=O)N(C)[C@@H](C)C(=O)N(C)[C@@H](Cc1ccccc1)C(=O)OC)C(C)C)C(C)C)C(C)C ({Oct(7)ynoyl}-[NMeV][NMeV][NMeV][NMeA][NMeF]-OMe) | 0.6 | 27 | 45 | 
C#CCCCCC(=O)N(C)[C@H](C(=O)N(C)[C@H](C(=O)N(C)[C@H](C(=O)N(C)[C@@H](C)C(=O)N(C)[C@@H](Cc1ccccc1)C(=O)N(C)C)C(C)C)C(C)C)C(C)C (Hept6ynoyl-[NMeV][NMeV][NMeV][NMeA][NMeF]-NMe2) | 1.3 | 156 | 120 | 
C=CCCCCCC(=O)N(C)[C@H](C(=O)N(C)[C@H](C(=O)N(C)[C@H](C(=O)N(C)[C@@H](C)C(=O)N(C)[C@@H](Cc1ccccc1)C(=O)N(C)C)C(C)C)C(C)C)C(C)C ({Oct(7)enoyl}-[NMeV][NMeV][NMeV][NMeA][NMeF]-NMe2) | 0.6 | 23.8 | 40 | IC50 [10]: 2.7 µM
NCCCC(N)(C(=O)O)C(F)F (stereo not given) [EFLORNITHINE] |  |  |  | IC50 [3]: 59 µM
C=CCCCC[C@@H](C)C(=O)N(C)[C@H](C(=O)N(C)[C@H](C(=O)N[C@H](C(=O)N(C)[C@@H](C)C(=O)N(C)[C@@H](Cc1ccccc1)C(N)=O)C(C)C)C(C)C)C(C)C [ALMIRAMIDE C] ({Octanoyl(2R-Me,7,8-dehydro)}-[NMeV][NMeV]V[NMeA][NMeF]-NH2) | 3 | 33.1 | 11 | 
CN(C)c1ccc2c(CC(=O)NCCNC(=O)CCc3ccccc3)cc(=O)oc2c1 |  |  |  | Drug uptake [6]: Not Active; Drug uptake [7]: Active; Drug uptake [9]: Active
C=CCCCCCC(=O)N(C)[C@H](C(=O)N(C)[C@H](C(=O)N(C)[C@H](C(=O)N(C)[C@@H](C)C(=O)N(C)[C@@H](Cc1ccccc1)C(=O)OC)C(C)C)C(C)C)C(C)C ({Oct(7)enoyl}-[NMeV][NMeV][NMeV][NMeA][NMeF]-OMe) | 0.4 | 18.8 | 47 | MNTC at 24 h [11]: 168 µM
C=CCCCCCC(=O)N(C)[C@H](C(=O)N(C)[C@H](C(=O)N(C)[C@H](C(=O)N(C)[C@@H](C)C(=O)N(C)[C@@H](Cc1ccccc1)C(=O)N(C)CCOCCOCC(=O)OC)C(C)C)C(C)C)C(C)C ({Oct(7)enoyl}-[NMeV][NMeV][NMeV][NMeA][NMeF]-X6) | 3.5 |  |  | 
Nc1nc(N)nc(Nc2ccc([As]3SCC(CO)S3)cc2)n1 (stereo not given) [MELARSOPROL] |  |  |  | IC50 [3]: 0.01 µM
N=C(N)c1ccc(OCCCCCOc2ccc(C(=N)N)cc2)cc1 [PENTAMIDINE] |  |  |  | IC50 [3]: 0.03 µM
CC(=O)CCCC[C@@H](C)C(=O)N(C)[C@H](C(=O)N(C)[C@H](C(=O)N[C@H](C(=O)N(C)[C@@H](C)C(=O)N(C)[C@@H](Cc1ccccc1)C(N)=O)C(C)C)C(C)C)C(C)C [ALMIRAMIDE A] (X4-[NMeV][NMeV]V[NMeA][NMeF]-NH2) |  | 113 |  | 
C#CCCCC[C@@H](C)C(=O)N(C)[C@H](C(=O)N(C)[C@H](C(=O)N[C@H](C(=O)N(C)[C@@H](C)C(=O)N(C)[C@@H](Cc1ccccc1)C(N)=O)C(C)C)C(C)C)C(C)C [ALMIRAMIDE B] ({Oct7ynoyl(2R-Me)}-[NMeV][NMeV]V[NMeA][NMeF]-NH2) | 6 | 52.3 | 8.7 | 
C=CCCCCC(=O)N(C)[C@H](C(=O)N(C)[C@H](C(=O)N(C)[C@H](C(=O)N(C)[C@@H](C)C(=O)N(C)[C@@H](Cc1ccccc1)C(=O)N(C)C)C(C)C)C(C)C)C(C)C (X3-[NMeV][NMeV][NMeV][NMeA][NMeF]-NMe2) | 0.6 | 93.1 | 160 | IC50 [10]: 6.7 µM
C=CCCCCCC(=O)N(C)[C@H](C(=O)N(C)[C@H](C(=O)N(C)[C@H](C(=O)N(C)[C@@H](C)C(=O)N(C)[C@@H](Cc1ccccc1)C(=O)O)C(C)C)C(C)C)C(C)C ({Oct(7)enoyl}-[NMeV][NMeV][NMeV][NMeA][NMeF]-OH) | > 13.7 | 192 |  | 
Cc1cc(C)n2c1C=C1C=CC(CCC(=O)NCCNC(=O)CCc3ccccc3)=[N+]1[B-]2(F)F |  |  |  | Activity [12]: inactive
C=CCCCCCC(=O)N(C)[C@H](C(=O)N(C)[C@H](C(=O)N(C)[C@H](C(=O)N(C)[C@@H](C)C(=O)N(C)[C@@H](Cc1ccccc1)C(=O)NCCOCCOCCNC(=O)CCCC[C@@H]1SC[C@@H]2NC(=O)N[C@@H]21)C(C)C)C(C)C)C(C)C ({Oct(7)enoyl}-[NMeV][NMeV][NMeV][NMeA][NMeF]-{NH(CH2CH2O)2CH2CH2NHBiotin}) |  |  |  | IC50 [10]: 9.9 µM
C#CCCCCC(=O)N(C)[C@H](C(=O)N(C)[C@H](C(=O)N(C)[C@H](C(=O)N(C)[C@@H](C)C(=O)N(C)[C@@H](Cc1ccccc1)C(=O)OC)C(C)C)C(C)C)C(C)C (Hept6ynoyl-[NMeV][NMeV][NMeV][NMeA][NMeF]-OMe) | 0.6 | 41.4 | 69 | 

Source: ChEMBL document CHEMBL2331458, “Examination of the mode of action of the almiramide family of natural products against the kinetoplastid parasite Trypanosoma brucei” (J Nat Prod, 2013)
